# Only some compounds are listed: those with a hit (about 1% of all), similar ones and a draw of the others.
# TLR4-MyD88 BLA – TLR4-MyD88 interaction inhibition in cells; HeLa CL3-4 TLR4/MyD88 BLA complementation, FRET ratio; AID 861; 200,000 compounds, 0.18% hits; inhibition, % at 8.4 µM; in the data active = inhibition above about 25%
# Target sequence (O00206 whole entry, looked up): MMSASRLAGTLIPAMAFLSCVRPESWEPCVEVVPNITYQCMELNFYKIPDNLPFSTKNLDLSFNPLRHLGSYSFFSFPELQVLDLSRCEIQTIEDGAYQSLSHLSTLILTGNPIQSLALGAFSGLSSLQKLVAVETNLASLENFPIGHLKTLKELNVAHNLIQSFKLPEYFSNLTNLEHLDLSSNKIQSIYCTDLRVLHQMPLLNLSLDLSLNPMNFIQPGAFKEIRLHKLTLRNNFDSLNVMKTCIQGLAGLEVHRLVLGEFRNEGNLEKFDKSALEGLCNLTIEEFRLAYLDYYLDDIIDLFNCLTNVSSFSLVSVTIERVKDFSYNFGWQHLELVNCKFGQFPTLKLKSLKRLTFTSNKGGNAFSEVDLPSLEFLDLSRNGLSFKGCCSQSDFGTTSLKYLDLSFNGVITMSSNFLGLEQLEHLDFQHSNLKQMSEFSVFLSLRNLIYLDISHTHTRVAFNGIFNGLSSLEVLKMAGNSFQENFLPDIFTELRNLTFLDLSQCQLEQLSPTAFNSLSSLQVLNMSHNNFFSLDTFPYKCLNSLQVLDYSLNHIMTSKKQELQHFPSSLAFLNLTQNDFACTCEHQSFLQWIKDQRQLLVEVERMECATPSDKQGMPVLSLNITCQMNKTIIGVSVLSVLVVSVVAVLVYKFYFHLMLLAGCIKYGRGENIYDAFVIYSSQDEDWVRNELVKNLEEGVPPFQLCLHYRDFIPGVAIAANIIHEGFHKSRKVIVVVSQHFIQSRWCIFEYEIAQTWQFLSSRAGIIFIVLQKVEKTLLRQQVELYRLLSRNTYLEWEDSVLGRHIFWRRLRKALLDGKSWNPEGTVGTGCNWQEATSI
# Target sequence (Q99836 whole entry, looked up): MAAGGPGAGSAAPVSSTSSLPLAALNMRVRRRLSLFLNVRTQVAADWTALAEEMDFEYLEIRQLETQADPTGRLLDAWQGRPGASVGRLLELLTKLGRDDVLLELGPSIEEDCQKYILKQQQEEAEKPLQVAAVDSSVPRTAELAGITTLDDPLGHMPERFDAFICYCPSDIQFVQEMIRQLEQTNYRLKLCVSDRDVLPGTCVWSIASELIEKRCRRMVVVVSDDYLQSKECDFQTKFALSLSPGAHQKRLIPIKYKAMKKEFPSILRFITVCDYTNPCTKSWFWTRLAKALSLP
# b-catenin transl – modulators of beta-catenin nuclear translocation; HeLa beta-catenin nuclear translocation, immunofluorescence imaging; nuclear translocation activity, % at 5 µM; 190,000 compounds, 0.3% hits; AID 1665;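 active = nuclear translocation activity above 50% at 5 µM, with a well cell count of 50 or more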;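 note: per-cell ratio of nuclear to cytoplasmic median beta-catenin stain intensity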
#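 System: HeLa cells, endogenous beta-catenin; compound dosing: 5 µM primary single dose, 0.1% DMSO, 0.02–20 µM confirmation series; incubation: 24 h compound exposure at 37°C, 5% CO2; signal: beta-catenin immunofluorescence imaging with DAPI; evaluation: % activation, nuclear-to-cytoplasmic median beta-catenin signal ratio per cell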
# NOD2 RIPK2 PPI – blocks binding of human NOD2 to RIPK2; O43353; CHO BLA complementation NOD2-RIPK2, CCF4 ratio; inhibition, % at 4.98 µM; 360,000 compounds, 0.38% hits; AID 624267; in the data active = inhibition above about 21%
# MT stabilizer – microtubule stabilizers in HeLa cells; HeLa tubulin immunostaining HCS, 24 h; share of cells brighter than vehicle mean+2SD; % tubulin-high responders, % at 10 µM; 200,000 compounds, 0.83% hits; AID 2205;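 active = plate Z-score above 3 for both tubulin-high and condensed-nucleus cell shares, with cell loss under 80%, at 10 µM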;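 note: anti alpha tubulin signal scored within the nucleus-defined area of each cell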
# Hsp70 act – switches on Hsp70 transcription. 200,000 compounds, 0.04% hits. HeLa Hsp70 promoter luciferase reporter, luminescence; scaled: vehicle 0, proteasome-inhibitor control 100%. activation, % at 10 µM. AID 1203;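 active = activation above the mean across all tested compounds plus 3 SD, cutoff set per campaign, cut at about 5.5% in these data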
# TLR9-MyD88 inh – inhibitors of human TLR9-MyD88 binding | CHO BLA complementation TLR9-MyD88, CCF4 FRET ratio | 340,000 compounds, 0.21% hits | inhibition, % at 4.98 µM | Q9NR96+Q99836 | AID 504734;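 active = inhibition above the mean over all tested compounds plus 3 SD, cut at about 21% in these data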
# TLR9-MyD88 conf – TLR9-MyD88 interaction inhibition, confirmation. shares compounds with TLR9-MyD88 inh. CHO TLR9/MyD88 BLA complementation, CCF4 FRET ratio. inhibition, % at 4.98 µM. 680 compounds, 51% hits. AID 540250;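 active = mean inhibition across three repeats above about 21% taken from the earlier screen, limit read from the data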;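 note: blue over green emission ratio reports constitutive TLR9 MyD88 association via BLA complementation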
# BLA counter-1 – counter-screen for TLR9-MyD88 inhibitors: non-selective beta-lactamase inhibitors. shares compounds with TLR9-MyD88 inh. CHO-BLA cells, CCF4 FRET ratio, BLA reporter. inhibition, % at 4.98 µM. 680 compounds, 7% hits;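 active = mean inhibition above a 50% cutoff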;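 note: counterscreen of TLR9-MyD88 hits on CMV-driven BLA in CHO-K1 cells; higher means less blue over green ratio so more BLA blockade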
# TLR9 CHO tox – counter-screen for TLR9-MyD88 inhibitors: cytotoxicity in CHO cells; 680 compounds, 39% hits; AID 588336; shares compounds with TLR9-MyD88 inh; luminescence; inhibition, % at 4.98 µM; in the data active = inhibition above about 11%
# NOD2-RIPK2 conf – confirmation of human NOD2-RIPK2 interaction inhibitors | shares compounds with NOD2 RIPK2 PPI | CHO cells, NOD2-RIPK2 BLA complementation, CCF4 FRET | inhibition, % at 4.98 µM | 1,200 compounds, 70% hits;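 active = mean inhibition across replicates above a set limit taken from the earlier primary screen, cut at about 21% in these data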
# BLA counter-2 – hits BLA reporter in NOD2-RIPK2 inhibitor counterscreen. shares compounds with NOD2 RIPK2 PPI. CHO BLA reporter, CCF4 FRET ratio. inhibition, % at 4.98 µM. 1,200 compounds, 57% hits;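 active = mean inhibition above the low-control mean inhibition plus three low-control SD, cut at about 11% in these data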
# Hits are given with their value; n = inactive; x = no result shown.
SMILES,TLR4-MyD88 BLA,b-catenin transl,NOD2 RIPK2 PPI,MT stabilizer,Hsp70 act,TLR9-MyD88 inh,NOD2-RIPK2 conf,BLA counter-2,others
CCN(c1ccccc1)S(=O)(=O)c1ccc(NC(=O)c2nc(S(C)(=O)=O)ncc2Cl)cc1,x,x,97,x,x,61,98,49,TLR9-MyD88 conf=59;BLA counter-1=n;TLR9 CHO tox=100
CCCCCCCCN1C(=O)[C@H](CC(=O)N2CCOCC2)C[C@@]2(C(=O)OCC)CCCC=C12,x,x,n,x,x,x,x,x,
OC[C@@H]1[C@@H](c2ccc(F)cc2)C(c2cccc(Cl)c2)=NN1c1ccccc1,x,x,29,x,x,n,30,54,
CCC(=O)Nc1ccc(C(=O)Cn2ncc(Cl)c(Cl)c2=O)cc1,x,n,22,x,x,21,34,n,TLR9-MyD88 conf=n;BLA counter-1=n;TLR9 CHO tox=37
C#CCOCCOCCOCCNc1nc(N2CCN(C(=O)CCCCCCCCCCNC(=O)[C@H](CCC(=O)O)n3cc(CCCCCN)nn3)CC2)nc(N2CCN(C(=O)CCCCCCCCCCNC(=O)[C@@H]([C@H](C)O)n3cc(C)nn3)CC2)n1,x,x,n,x,x,n,x,x,
COc1ccc(/C=C2\CCC(C3CCCC3)C2=O)cc1 (stereo unspecified),x,x,n,x,x,n,x,x,
Cc1cccc(C)c1NC(=O)c1nc(S(=O)(=O)Cc2ccccc2)ncc1Cl,x,x,55,x,x,n,48,n,
CN(C)c1ccc(/C=C2\Oc3ccc(C#Cc4cccc(N)c4)cc3C2=O)cc1,x,x,49,x,x,45,71,78,TLR9-MyD88 conf=53;BLA counter-1=60;TLR9 CHO tox=n
O=Nc1c(O)n(Cc2c(Cl)cccc2Cl)c2ccccc12,n,n,29,n,n,35,36,42,TLR9-MyD88 conf=n;BLA counter-1=n;TLR9 CHO tox=n
CCOC(=O)C1=CC[C@@H](c2ccccc2)N(S(=O)(=O)c2ccc(C)cc2)[C@H]1C#N,x,x,44,x,x,x,n,n,
CCOc1ccc(C(=O)Nc2nnc(S(=O)(=O)Nc3ccccc3C)s2)cc1,x,x,24,x,x,n,n,n,
Cc1c(C(=O)OCC(=O)c2ccc3c(c2)OCCO3)oc2ccccc12,n,n,26,n,n,n,n,n,
O=C(c1cc2ccccc2[nH]1)N(Cc1cccnc1)CC1CCCN(C2CCCCC2)C1 (stereo unspecified),x,x,n,x,x,n,x,x,
COc1ccc(OCCN2CCC(C(=O)NC(c3ccc(C)cc3)c3ccccn3)CC2)cc1 (stereo unspecified),x,x,21,x,x,x,n,n,
NNc1nc2ccc(F)cc2s1,n,n,30,n,n,n,n,n,
CCc1ccc(Nc2n[n+](-c3ccccc3)c(-c3c(Cl)cccc3Cl)s2)cc1,x,x,68,x,x,80,75,63,TLR9-MyD88 conf=43;BLA counter-1=n;TLR9 CHO tox=29
NC(=S)N/N=C1/CCSc2ccc3ccccc3c21,n,n,23,n,n,n,n,n,
OC[C@@H]1[C@@H](c2ccc(Cl)cc2)C(c2cccc(Cl)c2)=NN1c1ccccc1,x,x,34,x,x,n,30,59,
CCOC(=O)C1(C)CCCN1C(=O)c1ccc(F)c(Cl)c1 (stereo unspecified),x,x,n,x,x,x,x,x,
CCOC(=O)c1nc(S(C)(=O)=O)ncc1Cl,n,n,22,n,n,34,56,25,TLR9-MyD88 conf=37;BLA counter-1=n;TLR9 CHO tox=43
COc1cc(/C=C(\C#N)c2nc3ccccc3[nH]2)ccc1OC(=O)c1ccco1,n,n,n,n,n,n,x,x,
Cc1ccc(-c2cc(C(F)F)nc(S(C)(=O)=O)n2)cc1,n,n,23,n,n,n,n,n,
O=[N+]([O-])c1ccc(-c2cnc(SC(c3ccccc3)c3ccccc3)[nH]2)cc1,n,n,44,n,n,n,n,26,
O=C(Cn1ncc(Cl)c(Cl)c1=O)c1ccc2c(c1)OCCO2,x,x,n,x,x,n,x,x,
Cc1cccc(CS(=O)(=O)c2ncc(Cl)c(C(=O)Nc3c(C)cccc3C)n2)c1,x,x,67,x,x,n,47,n,
SMILES,TLR4-MyD88 BLA,b-catenin transl,NOD2 RIPK2 PPI,MT stabilizer,Hsp70 act,TLR9-MyD88 inh,NOD2-RIPK2 conf,BLA counter-2,others
CC(C)c1ccc(CNCCCSc2ncccn2)cc1,x,x,n,x,x,n,x,x,
Nc1ncnc2c(C3OC(CO)C(O)C3O)c[nH]c12 (stereo unspecified),x,x,n,x,x,n,x,x,
CCCNC(=O)C1(C)CCCN(Cc2ccc(-c3ccccc3)cc2)C1 (stereo unspecified),x,x,n,x,x,x,x,x,
COc1ccccc1N1CCN(C(=O)CSc2nc3ccccc3o2)CC1,n,n,n,n,n,n,x,x,
C=CCCC(=O)N1C[C@@H](CO)[C@@H](NC)C[C@H]1c1ccccc1Br,x,x,n,x,x,x,x,x,
CCOC(=O)/C(=C\c1ccc(N2CCC(c3ccccc3)=N2)cc1)C(C)=O,x,x,n,x,x,n,x,x,
COc1ccc(/C=C2/CCC(CN3CCOCC3)C2=O)cc1 (stereo unspecified),x,x,34,x,x,n,92,18,
CC(C)(C)c1ccc(-n2nc(C(N)=O)c(O)cc2=O)cc1,n,n,n,n,n,n,x,x,
O=[N+]([O-])/C=C/c1cn(Cc2ccc(Cl)cc2)c2ccccc12,n,n,21,n,n,n,38,n,
Cc1cc(=O)oc2cc(OCC(=O)N/N=C/c3ccccc3O)ccc12,x,x,n,x,x,n,x,x,
O=c1oc2ccc3ccccc3c2cc1-c1nnc(-c2ccccc2)o1,n,n,n,n,n,n,x,x,
CCOC(=O)C1CCN(S(=O)(=O)c2ccc3c4c(cccc24)C(=O)N3CC)CC1,x,x,24,x,x,n,24,24,
O=C(Nc1ccc(S(=O)(=O)N2CCCCCC2)cc1)c1[nH]ncc1[N+](=O)[O-],x,x,29,x,x,26,n,n,
CCS(=O)(=O)c1ncc(Cl)c(C(=O)Nc2ccc(S(=O)(=O)N(C)c3ccccc3)cc2)n1,x,x,99,x,x,55,96,54,TLR9-MyD88 conf=54;BLA counter-1=50;TLR9 CHO tox=100
CN(c1ccccc1)c1ccc(/C=C/[N+](=O)[O-])cc1,n,n,75,n,n,26,89,29,TLR9-MyD88 conf=28;BLA counter-1=n;TLR9 CHO tox=81
CCOc1ccc(S(=O)(=O)N2CCCC(C(=O)NCc3ccncc3)C2)cc1 (stereo unspecified),x,x,n,x,x,n,x,x,
NC(=S)N/N=C/c1c(O)ccc2ccccc12,x,n,n,x,x,n,x,x,
Cc1n[nH]c(C)c1N1C(=O)c2cccc3c(N4CCCCCC4)ccc(c23)C1=O,n,n,38,n,n,27,32,42,TLR9-MyD88 conf=n;BLA counter-1=n;TLR9 CHO tox=n
Cc1ccccc1NC(=O)c1nc(S(C)(=O)=O)ncc1Cl,x,x,30,x,x,38,60,29,TLR9-MyD88 conf=37;BLA counter-1=n;TLR9 CHO tox=87
C[C@H](NC(=O)N1CCn2c1nc1ccccc12)C(=O)N1CCCCC1,x,x,21,x,x,n,n,n,

# Screening results (PubChem BioAssay)
